Measurements reported in PMC2745083 (Neuropharmacology, 2009).

Experiments:
LogD determination = assay type: physicochemical; conditions: octanol/phosphate buffer, pH 7.4
Outline: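 Formulated [11C]-labeled test compound was partitioned between octanol and phosphate buffer (pH 7.4), vortexed 2 min and centrifuged 2 min. Both layers were sampled. The octanol layer was serially transferred to fresh octanol/buffer and the procedure repeated, giving six sample sets. Radioactivity was measured in a well counter. logD = log(decay-corrected octanol activity × 10 / decay-corrected buffer activity).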

[1] = Plasma protein binding assay; assay type: in vitro ADME; conditions: baboon
Outline: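 Formulated [11C]-labeled test compound was incubated 10 min at room temperature in baboon plasma pooled from at least 4 animals. Total activity was sampled, then plasma was ultrafiltered through a Centrifree device (10 min centrifugation) and the filtrate counted. %unbound = Aunbound × 100 / total activity.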

[2] = not given; remark: listed apart in the source
[3] = in vivo, 10 mg/kg; cited from earlier work
[4] = [acetyl-11C]-SA from published data; ref Hooker et al., 2008; cited from earlier work
[5] = [acetyl-11C]-SA from published data; ref Hooker et al., 2008; cited from earlier work; remark: listed apart in the source
[6] = baboon, i.v., acetyl-labeled SA, previous study; ref Hooker, 2008; cited from earlier work
[7] = test system: permeability glycoprotein (P-gp); conditions: ref Teksin et al., 2009; cited from earlier work
[8] = Brain homogenate analysis for parent compound after i.p. injection; assay type: in vivo, Sprague Dawley rats; conditions: rat, ~65 min post injection
Outline: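 Male Sprague Dawley rats (7–8 weeks) under isoflurane/oxygen got the [11C]-labeled test compound i.p. via a butterfly catheter with a saline rinse (3.0 ± 0.4 mCi), followed by 60 min dynamic PET. Animals were decapitated and brains homogenized in water. The homogenate was precipitated with cold acetonitrile, vortexed and centrifuged (2000 rcf, 2 min). The supernatant was spiked with standard, γ-counted and run on HPLC; the co-eluting fraction was counted as a decay-corrected ratio to initial homogenate radioactivity.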

[9] = female, baboon (Papio anubis), in vivo, iv

Question: Which logD (LogD determination) does the source give for `COC(=O)[C@@H]1C[C@H](O)C(=O)[C@H]2[C@@]1(C)CC[C@H]1C(=O)O[C@H](c3ccoc3)C[C@]21C` [SB, Salvinorin B] here?
Answer: Its logD is 1.5.

Question: And the fraction unbound at 10 min [1]?
Answer: The fraction unbound at 10 min was 0.473.

Question: What about the “lower average maximum brain concentration relative to [11C]-SA” value [9] of the same compound?
Answer: The value was “approximately 20%”.

Question: And the “time of peak brain concentration” value [9]?
Answer: The value was 70 s.

Question: And the “time to clear to half of maximum brain concentration” value [9]?
Answer: Its value is 6.0 min.

Question: What does the source list for `COC(=O)[C@@H]1C[C@H](OC(C)=O)C(=O)[C@H]2[C@@]1(C)CC[C@H]1C(=O)O[C@H](c3ccoc3)C[C@]21C` [SA, Salvinorin A]?
Answer: maximum average concentration in the brain (baboon, bolus intravenous administration, whole brain ROI): 0.015 % ID/cm^3; brain radioactivity at 60 min after injection (cleared to) (baboon, i.v., labeled at the methyl ester): 0.001%; time to be metabolized to ~50% in plasma ([2]; baboon plasma after i.v. injection): under 5 min; antinociception after 30 minutes [3]: no detectable antinociception; LogD (pH 7.4) [4]: 2.34 ± 0.09 (n = 4); Plasma Protein Binding (% unbound) [5]: 16.1 % (n = 2); residual radioactivity in brain at 60 min after injection [6]: 0.004 % ID/cm^3; efflux by permeability glycoprotein (P-gp) [7]: efflux

Question: With `CCOCO[C@H]1C[C@@H](C(=O)OC)[C@]2(C)CC[C@H]3C(=O)O[C@H](c4ccoc4)C[C@]3(C)[C@H]2C1=O` [EOM-SB] as the compound, how does the logD (LogD determination) read?
Answer: Its logD is 2.46 ± 0.01.

Question: What about the fraction unbound at 10 min [1] of the same compound?
Answer: The fraction unbound at 10 min was 0.234.

Question: What about the “proportion of parent compound remaining in brain homogenate” value [8] of the same compound?
Answer: Its value is 14%.

Question: And the “proportion of parent remaining in brain homogenate, fold higher than [11C]-SA” value [8]?
Answer: Its value is ~3 fold.

Question: And the “plasma radioactivity that was parent compound” value [2, 9]?
Answer: Its value is ~50%.
